{
  "source": "ChEMBL document CHEMBL1129356",
  "about": "“Novel 3,7-diheterabicyclo[3.3.1]nonanes that possess predominant class III antiarrhythmic activity in 1-4 day post infarction dog models: X-ray diffraction analysis of 3-[4-(1H-imidazol-1-yl)benzoyl]-7-isopropyl-3,7-diazabicyclo[3.3.1]nona ne dihydroperchlorate” (1996)",
  "key": {"Canis familiaris [1]": {"system": "Canis familiaris", "test": "Antiarrhythmic properties are compared to lidocaine(2) using doses(3 and 6 mg/kg). Time required for the ventricular myocardium to undergo depolarization and repolarization ((post drug)", "assay_type": "functional, Canis lupus familiaris", "outline": "(§1)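 Mongrel dogs (about 12–25 kg), 1–4 days after coronary occlusion infarction, under sodium pentobarbital (~30 mg/kg) with 12-lead ECG monitoring. Agents and lidocaine were given iv at 3 and 6 mg/kg. Programmed ventricular stimulation was applied at baseline, about 2–5 min after each dose, and at 30 min. SVT was defined as ≥250 beats/min lasting ≥30 s. Pre means drug-free; post means after dosing.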"}, "Canis familiaris [2]": {"system": "Canis familiaris", "test": "Antiarrhythmic property ventricular effective refractory period(drug free) is compared to lidocaine(2) using doses(3 and 6 mg/kg)", "assay_type": "functional, Canis lupus familiaris, Heart", "outline": "as §1"}, "Canis familiaris [3]": {"system": "Canis familiaris", "test": "Antiarrhythmic property ventricular effective refractory period(post drug) is compared to lidocaine(2) using doses(3 and 6 mg/kg)", "assay_type": "functional, Canis lupus familiaris, Heart", "outline": "as §1"}, "Canis familiaris [4]": {"system": "Canis familiaris", "test": "Tested for antiarrhythmic property by measuring ability to decrease Mean blood pressure (drug free) is compared to Lidocaine using doses(3 and 6 mg/kg).", "assay_type": "functional, Canis lupus familiaris", "outline": "as §1"}, "Canis familiaris [5]": {"system": "Canis familiaris", "test": "(§2) Antiarrhythmic property His-Purkinje conduction time(post drug) is compared to lidocaine(2) using doses(3 and 6 mg/kg)", "assay_type": "functional, Canis lupus familiaris, His-Purkinje system", "outline": "as §1"}, "Canis familiaris [6]": {"system": "Canis familiaris", "test": "Tested for antiarrhythmic property by measuring ability to decrease Mean blood pressure(post drug) is compared to Lidocaine using doses(3 and 6 mg/kg)", "assay_type": "functional, Canis lupus familiaris", "outline": "as §1"}, "Canis familiaris [7]": {"system": "Canis familiaris", "test": "Antiarrhythmic property Nonsustained ventricular tachycardia is compared to lidocaine(2) using doses(3 and 6 mg/kg)", "assay_type": "functional, Canis lupus familiaris, Heart", "outline": "as §1"}, "Canis familiaris [8]": {"system": "Canis familiaris", "test": "Tested for antiarrhythmic property by measuring ability to decrease heart rate(drug free) is compared to Lidocaine using doses (3 and 6 mg/kg).", "assay_type": "functional, Canis lupus familiaris", "outline": "as §1"}, "Canis familiaris [9]": {"system": "Canis familiaris", "test": "Tested for antiarrhythmic property by measuring ability to decrease heart rate(post drug) is compared to Lidocaine using doses(3 and 6 mg/kg).", "assay_type": "functional, Canis lupus familiaris", "outline": "as §1"}, "Canis familiaris [10]": {"system": "Canis familiaris", "test": "as §2", "assay_type": "functional, Canis lupus familiaris, His-Purkinje system", "outline": "as §1", "remark": "listed apart in the source"}, "Canis familiaris [11]": {"system": "Canis familiaris", "test": "Antiarrhythmic properties are compared to lidocaine(2) using doses(3 and 6 mg/kg). Time required for the ventricular myocardium to undergo depolarization and repolarization (drug free)", "assay_type": "functional, Canis lupus familiaris", "outline": "as §1"}},
  "data": [
    {"smiles": "c1ccc(CN2CC3CC(C2)CN(CC2CC2)C3)cc1", "values": [
      {"measurement": "QT", "setting": "Canis familiaris [1]", "value": 260, "unit": "ms"},
      {"measurement": "VERP", "setting": "Canis familiaris [2]", "value": 160, "unit": "ms"},
      {"measurement": "VERP", "setting": "Canis familiaris [3]", "value": 230, "unit": "ms"},
      {"measurement": "MBP", "setting": "Canis familiaris [4]", "value": 130, "unit": "mmHg"},
      {"measurement": "HV interval", "setting": "Canis familiaris [5]", "value": 50, "unit": "ms"},
      {"measurement": "MBP", "setting": "Canis familiaris [6]", "value": 37, "unit": "mmHg"},
      {"measurement": "NSVT", "setting": "Canis familiaris [7]", "value": 3, "unit": "mg/kg"},
      {"measurement": "HR", "setting": "Canis familiaris [8]", "value": 130, "unit": "beats min-1"},
      {"measurement": "HR", "setting": "Canis familiaris [9]", "value": 110, "unit": "beats min-1"},
      {"measurement": "HV interval", "setting": "Canis familiaris [10]", "value": 50, "unit": "ms"},
      {"measurement": "QT", "setting": "Canis familiaris [11]", "value": 220, "unit": "ms"}
    ]}
  ]
}
